Experimental data from ChEMBL document CHEMBL2407014, “Suberoylanilide hydroxamic acid, a histone deacetylase inhibitor, induces the production of anti-inflammatory cyclodepsipeptides from Beauveria felina” (J Nat Prod, 2013).
Starred links: 1 amine or outer side, 2 acyl side, 3 side chain; linkers in the order of their positions; H or OH if unused. Non-standard residues stand in square brackets, D forms with d. Residues, ends and D or L forms follow the SMILES beside them. ξ: configuration not given here. X1 = C[C@H]1CCN([*:1])[C@@H]1C(=O)[*:2]; X2 = CC1CCN([*:1])[C@@H]1C(=O)[*:2]; Hica(2S) = CC(C)C[C@H](O)C(=O)O; ξLac(3-iPr) = CC(C)CC(O)C(=O)O; NMeV = CN[C@H](C(=O)O)C(C)C; βAla = NCCC(=O)O

Key:
[1] = Antiinflammatory activity in human neutrophils assessed as inhibition of FMLP-induced superoxide anion production treated 5 mins before FMLP addition measured after 10 mins; format: functional, cell-based; details: Neutrophil
Outline: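 Neutrophils from healthy adult donors' venous blood (dextran sedimentation, Ficoll centrifugation), with 0.5 mg/mL ferricytochrome c and 1 mM Ca²⁺, equilibrated 37 °C 2 min, compound 5 min, cytochalasin B (1 μg/mL) 3 min, then FMLP 100 nM for 10 min. SOD-inhibitable (100 U/mL) ferricytochrome c reduction read continuously at 550 nm; IC50 as 50% inhibition concentration.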

[2] = Cytotoxicity against human neutrophils by LDH release assay; format: cell-based; details: neutrophil
[3] = Antiinflammatory activity in human neutrophils assessed as inhibition of FMLP-induced elastase release treated 5 mins before FMLP addition; format: functional, cell-based; details: Neutrophil
Outline: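 Neutrophils (6 × 10⁵/mL) with MeO-Suc-Ala-Ala-Pro-Val-p-nitroanilide substrate (100 μM), equilibrated 37 °C 2 min, compound 5 min, then activated with FMLP (100 nM)/cytochalasin B (0.5 μg/mL). Absorbance at 405 nm monitored continuously; results as percentage of initial elastase rate; IC50 as concentration giving 50% inhibition.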

CC(C)C[C@@H]1OC(=O)CCNC(=O)[C@H](C(C)C)N(C)C(=O)[C@H](C(C)C)NC(=O)[C@H](Cc2ccccc2)NC(=O)[C@@H]2CCCN2C1=O (cyclo(FV[NMeV][βAla][Hica(2S)]P))
IC50 [1]: 10 µM | Activity [2]: Non-toxic

CC(C)C[C@@H]1OC(=O)CCNC(=O)[C@H](C(C)C)N(C)C(=O)[C@H](C(C)C)NC(=O)[C@H](Cc2ccccc2)NC(=O)[C@@H]2[C@@H](C)CCN2C1=O (cyclo(FV[NMeV][βAla][Hica(2S)][X1]))
IC50 [1]: 10.9 µM | Activity [2]: Non-toxic | IC50 [3]: 10 µM

O=c1c(-c2ccc(O)cc2)coc2cc(O)cc(O)c12 [GENISTEIN]
IC50 [1]: 0.69 µM | IC50 [3]: 6.72 µM

CC(C)CC1OC(=O)CCNC(=O)[C@H](C(C)C)N(C)C(=O)[C@H](C(C)C)N(C)C(=O)[C@H](Cc2ccccc2)NC(=O)[C@@H]2C(C)CCN2C1=O (stereo not given in full) [ISARIDIN C2] (cyclo(F[NMeV][NMeV][βAla][ξLac(3-iPr)][X2]))
IC50 [1]: 10.1 µM | Activity [2]: Non-toxic | IC50 [3]: 12.1 µM

CC(C)CC1OC(=O)CCNC(=O)[C@H](C(C)C)N(C)C(=O)[C@H](C(C)C)N(C)C(=O)[C@H](Cc2ccccc2)NC(=O)[C@@H]2CCCN2C1=O (stereo not given in full) [ISARIDIN E] (cyclo(F[NMeV][NMeV][βAla][ξLac(3-iPr)]P))
IC50 [1]: 12.2 µM | Activity [2]: Non-toxic | IC50 [3]: 12.8 µM

CC[C@H](C)[C@@H]1NC(=O)[C@@H]2[C@@H](C)CCN2C(=O)[C@@H](CC(C)C)OC(=O)CCNC(=O)[C@H](C)N(C)C(=O)[C@H](C(C)C)N(C)C1=O [ROSEOCARDIN]
Activity [2]: Non-toxic | IC50 [3]: 15.1 µM
